Two compounds from BindingDB's records for doi:10.1021/jm0303608 (University of Florida, 2004) can be followed below.

For orientation: Kd means the free concentration of one partner at which half of the binding sites on the other are occupied at equilibrium, for simple one-to-one binding. A lower Kd goes with tighter binding.

Experiment [1] has as its target Melanocortin receptor 3 (Mus musculus, UniProt P33033). In words: Effective concentration against mouse Melanocortin 3 receptor. The method in brief:
(§1)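 HEK-293 cells stably expressing the mouse receptor (calcium phosphate transfection, G418 1 mg/mL selection) were transfected with 4 μg CRE/β-galactosidase reporter. EC50 came from nonlinear least-squares fit; at least three independent experiments.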

The target in experiment [2] is Melanocortin receptor 4 (Mus musculus, UniProt P56450). In words: Effective concentration against mouse melanocortin MC4 receptor. The method in brief: as §1
Chain of Melanocortin receptor 4 (P56450 whole entry): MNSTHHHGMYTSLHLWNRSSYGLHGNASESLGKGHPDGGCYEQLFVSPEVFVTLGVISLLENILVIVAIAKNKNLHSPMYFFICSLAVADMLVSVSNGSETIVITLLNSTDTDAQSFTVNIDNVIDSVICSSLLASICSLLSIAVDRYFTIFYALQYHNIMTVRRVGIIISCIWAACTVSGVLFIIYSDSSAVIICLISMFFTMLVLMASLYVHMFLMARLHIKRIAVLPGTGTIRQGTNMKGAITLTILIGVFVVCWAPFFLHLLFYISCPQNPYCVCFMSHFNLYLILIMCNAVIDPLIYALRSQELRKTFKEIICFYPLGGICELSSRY

Chain of Melanocortin receptor 3 (P33033 whole entry): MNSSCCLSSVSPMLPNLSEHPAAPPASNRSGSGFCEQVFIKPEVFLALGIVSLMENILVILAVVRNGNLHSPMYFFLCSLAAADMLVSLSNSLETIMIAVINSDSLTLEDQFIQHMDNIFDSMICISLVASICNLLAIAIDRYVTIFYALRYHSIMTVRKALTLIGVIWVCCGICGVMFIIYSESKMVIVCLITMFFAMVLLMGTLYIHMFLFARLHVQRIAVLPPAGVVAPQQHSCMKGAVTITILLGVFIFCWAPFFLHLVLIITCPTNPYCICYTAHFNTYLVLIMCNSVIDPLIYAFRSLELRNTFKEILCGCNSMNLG

In the case of `C[C@@H]1NC(=O)[C@@H](CC(N)=O)NC(=O)[C@H](Cc2ccccc2)NC(=O)[C@@H](Cc2ccccc2)NC(=O)[C@H](CCCNC(=N)N)NC(=O)[C@@H](NC(=O)[C@@H](N)Cc2ccc(O)cc2)CC(=O)NC(C(=O)NN[C@H](Cc2ccc(O)cc2)C(=O)C(N)=O)NC(=O)C(=O)[C@@H](Cc2ccccc2)NC1=O` (stereo partly drawn) [Tyr-c[Asp-Arg-Phe-Phe-Asn-Ala-Phe-Dpr]-Tyr-NH2], the Kd in experiment [1] came to 2000 nM.
Regarding `C[C@@H]1NC(=O)[C@H](CC(N)=O)NC(=O)[C@H](Cc2ccccc2)NC(=O)[C@H](Cc2ccccc2)NC(=O)[C@H](CCCNC(=N)N)NC(=O)[C@@H](NC(=O)[C@@H](N)Cc2ccc(O)cc2)CC(=O)NC[C@@H](C(=O)N[C@@H](Cc2ccc(O)cc2)C(N)=O)NC(=O)[C@H](Cc2ccccc2)NC1=O` [Tyr-c[Asp-Arg-Phe-Phe-Asn-Ala-Phe-Dpr]-Tyr-NH2], the Kd in experiment [2] is 1260 nM.
